Molecules are shown by their SMILES. The source made the active and inactive calls. No cut-off for these calls is given here. Some results are limits rather than exact numbers.

The source of these data is ChEMBL document CHEMBL3877310, “Rickettsia prowazekii methionine aminopeptidase as a promising target for the development of antibacterial agents” (Bioorg Med Chem, 2017).

The species entered for data set [1] is Rattus norvegicus. The data set is described as follows: Cytotoxicity against CD rat primary pulmonary vascular endothelial cells assessed as reduction in cell viability at 0.003 to 3 uM measured after 72 hrs by WST1 assay. In kind it is toxicity, cell-based. The method, boiled down:
(§1)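 Uninfected primary CD-rat pulmonary ECs (passage <15, DMEM high glucose/10% FBS/4 mM L-glutamine, 37 °C, 5% CO2) exposed to compounds over graded ranges with 0.3% DMSO as solvent. Viability read as WST-1 metabolism.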

Data set [2] deals with Methionine aminopeptidase 1 (Homo sapiens, UniProt P53582). Nature of the data set: Inhibition of recombinant full length human His-tagged methionine aminopeptidase 1 expressed in Escherichia coli BL21(DE3) using methionylprolyl-p-nitroanilide as substrate preincubated for 20 mins followed by substrate addition measured for 20 mins in presence of CoCl2 by proline aminopeptidase coupled enzyme assay.

For data set [3], the species on record is Rattus norvegicus. Nature of the data set: Cytotoxicity against CD rat primary pulmonary vascular endothelial cells assessed as reduction in cell viability at 0.3 to 300 uM measured after 72 hrs by WST1 assay. It counts as toxicity, cell-based. The method in brief:
as §1

The species entered for data set [4] is Rattus norvegicus. The data set is described as follows: Cytotoxicity against CD rat primary pulmonary vascular endothelial cells assessed as reduction in cell viability at 0.03 to 30 uM measured after 72 hrs by WST1 assay. It counts as toxicity, cell-based. The method in brief:
as §1

Data set [5] addresses Methionine aminopeptidase 2 (Homo sapiens, UniProt P50579). Nature of the data set: Inhibition of recombinant full length human N-terminal GST/His6-tagged methionine aminopeptidase 2 expressed in baculovirus infected sf9 cells using methionylprolyl-p-nitroanilide as substrate preincubated for 20 mins followed by substrate addition measured for 20 mins in presence of MnCl2 by proline aminopeptidase coupled enzyme assay.

The test system of data set [6] is Endothelial cell. Nature of the data set: Antibacterial activity against Rickettsia prowazekii str. Breinl infected in CD rat primary pulmonary vascular endothelial cells assessed as protection against bacterial infection by measuring restoration of host cell viability at 0.03 to 30 uM measured 72 hrs post infection by WST1 assay. It counts as functional, cell-based.

Data set [7] is filed under the species Rattus norvegicus. The data set is described as follows: Cytotoxicity against CD rat primary pulmonary vascular endothelial cells assessed as effect on appearance of cell monolayers at 300 uM measured after 72 hrs by Hoechst 33258/phalloidin staining based fluorescence microscopic analysis. In kind it is toxicity.
Data set [8] concerns Endothelial cell. Nature of the data set: Antibacterial activity against Rickettsia prowazekii str. Breinl infected in CD rat primary pulmonary vascular endothelial cells assessed as bacterial shape change at 300 uM measured 72 hrs post infection by Hoechst 33258/phalloidin staining based fluorescence microscopic analysis. It counts as functional.
Data set [9] in a line: Antibacterial activity against Rickettsia prowazekii str. Breinl infected with 50:1 multiplicity of infection in CD rat primary pulmonary vascular endothelial cells assessed as restoration of host cell viability by measuring fold reduction in viability at 0.3 to 300 uM measured 72 hrs post infection by WST1 assay relative to control. It counts as functional.
In data set [10] the test system is Endothelial cell. The data set is described as follows: Antibacterial activity against Rickettsia prowazekii str. Breinl infected in CD rat primary pulmonary vascular endothelial cells assessed as protection against bacterial infection by measuring restoration of host cell viability at 0.3 to 300 uM measured 72 hrs post infection by WST1 assay. It counts as functional, cell-based.

The species named for data set [11] is Rattus norvegicus. The data set is described as follows: Cytotoxicity against CD rat primary pulmonary vascular endothelial cells assessed as reduction in cell viability at 0.0075 to 7.5 uM measured after 72 hrs by WST1 assay. It counts as toxicity, cell-based. The method, boiled down: as §1
Data set [12] deals with Endothelial cell. The data set is described as follows: Antibacterial activity against Rickettsia prowazekii str. Breinl infected in CD rat primary pulmonary vascular endothelial cells assessed as bacterial shape change at 25 ug/ml measured 72 hrs post infection by Hoechst 33258/phalloidin staining based fluorescence microscopic analysis. It counts as functional.
The species named for data set [13] is Rattus norvegicus. The data set is described as follows: Cytotoxicity against CD rat primary pulmonary vascular endothelial cells assessed as reduction in cell viability at 0.02 to 20 uM measured after 72 hrs by WST1 assay. In kind it is toxicity, cell-based. The method in brief: as §1
Data set [14] can be described thus: Antibacterial activity against Rickettsia prowazekii str. Breinl infected with 50:1 multiplicity of infection in CD rat primary pulmonary vascular endothelial cells assessed as restoration of host cell viability by measuring fold reduction in viability at 0.003 to 3 uM measured 72 hrs post infection by WST1 assay relative to control. It counts as functional.

Data set [15] deals with Endothelial cell. The data set is described as follows: Antibacterial activity against Rickettsia prowazekii str. Breinl infected in CD rat primary pulmonary vascular endothelial cells assessed as protection against bacterial infection by measuring restoration of host cell viability at 0.003 to 3 uM measured 72 hrs post infection by WST1 assay. It counts as functional, cell-based.

Methionine aminopeptidase 2, sequence (P50579 whole entry): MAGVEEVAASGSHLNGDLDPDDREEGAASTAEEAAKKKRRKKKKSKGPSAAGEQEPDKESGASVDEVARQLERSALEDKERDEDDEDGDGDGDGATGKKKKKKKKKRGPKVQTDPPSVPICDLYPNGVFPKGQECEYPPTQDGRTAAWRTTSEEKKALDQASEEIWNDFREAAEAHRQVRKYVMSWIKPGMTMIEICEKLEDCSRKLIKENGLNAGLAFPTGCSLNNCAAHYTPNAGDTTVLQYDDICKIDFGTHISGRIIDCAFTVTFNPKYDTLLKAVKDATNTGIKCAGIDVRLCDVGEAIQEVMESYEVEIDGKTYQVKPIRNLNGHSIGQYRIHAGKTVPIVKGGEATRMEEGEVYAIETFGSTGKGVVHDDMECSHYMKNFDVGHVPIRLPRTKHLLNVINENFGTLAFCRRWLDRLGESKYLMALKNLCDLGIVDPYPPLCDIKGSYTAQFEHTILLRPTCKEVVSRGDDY

With `Cc1ccc2cccc(O)c2n1` [8-HYDROXY QUINALDINE], in the data set filed under Rattus norvegicus [1], the Activity entry is “Non-Toxic”. The IC50 in [2] was greater than 15 µM. With `O=C(O)c1ccc(-c2ccccc2Cl)o1`, the Activity result in the data set filed under Rattus norvegicus [3] is “Non-Toxic”. As to `Nc1nnc(SCc2ccc(Cl)cc2Cl)[nH]1`, the Activity result in the data set filed under Rattus norvegicus [4] is reported as “Non-Toxic”. As for `CC(C)(C)c1ccc(CSc2nnc(N)[nH]2)cc1`, the Activity entry in the data set listed under Rattus norvegicus [4] was “Non-Toxic”. In data set [5], the IC50 was greater than 15 µM.

Consider `Oc1cccc2cccnc12` [OXYQUINOLINE], for which, in the data set listed under Rattus norvegicus [4], the Activity result is “Non-Toxic”. Besides, the outcome with Endothelial cell [6] was Active. Also, the IC50 worked out at 12.9 µM in [2] and 1.27 µM in data set [5]. `O=C(O)c1ccc(-c2cc(Cl)ccc2Cl)o1`: in the data set listed under Rattus norvegicus [3], the Activity entry is “Non-Toxic”. `Nc1nnc(SCc2ccc(Cl)cc2)[nH]1`: the Activity result in the data set filed under Rattus norvegicus [3] and in the data set listed under Rattus norvegicus [7] was “Non-Toxic” in each case. In addition, the outcome in the data set with Endothelial cell [8] and with Endothelial cell [10] was Active. Moreover, the “fold change (FC)” value in data set [9] is listed as 1.2.

In the case of `O=[N+]([O-])c1cc(CN2CCCCC2)c(O)c2ncccc12`, in the data set filed under Rattus norvegicus [11], the Activity entry is given as “Non-Toxic”. On to `O=[N+]([O-])c1ccc(O)c2ncccc12` [NITROXOLINE], for which the Activity result in the data set filed under Rattus norvegicus [1] is “Non-Toxic”.

Take `Oc1ccc(Cl)c2cccnc12` [CLOXYQUIN]: in the data set listed under Rattus norvegicus [4], the Activity entry is “Non-Toxic”. The result in the data set with Endothelial cell [6] was Active. Regarding `C[C@H]1c2cccc(O)c2C(=O)C2=C(O)[C@]3(O)C(=O)C(C(N)=O)=C(O)[C@@H](N(C)C)[C@@H]3[C@@H](O)[C@@H]21`, the outcome in the data set on Endothelial cell [12] was Active. As to `Cc1ccc(CSc2nnc(N)[nH]2)cc1`, in the data set filed under Rattus norvegicus [3], the Activity result is “Non-Toxic”. Besides, the outcome in the data set with Endothelial cell [10] was Active. In the same order, the values of `Nc1n[nH]c(SCc2ccccc2)n1` are “Non-Toxic” and “Active”. In the case of `Nc1nnc(SCc2ccc(F)cc2)[nH]1`, the Activity entry in the data set filed under Rattus norvegicus [3] is listed as “Non-Toxic”. The result in the data set on Endothelial cell [10] was Active.

As for `Oc1c(CN2CCOCC2)cc(Cl)c2cccnc12`, the Activity entry in the data set listed under Rattus norvegicus [13] is listed as “Non-Toxic”.

Consider `O=[N+]([O-])c1cc(CN2CCOCC2)c(O)c2ncccc12`, for which the Activity result in the data set filed under Rattus norvegicus [1] is “Non-Toxic”. Moreover, the “fold change (FC)” value in data set [14] turned out to be 1.2. The result with Endothelial cell [15] was Active. As for `Nc1n[nH]c(SCc2ccccc2Cl)n1`, in the data set filed under Rattus norvegicus [3], the Activity entry is recorded as “Non-Toxic”. The result in the data set with Endothelial cell [10] was Active. For the compound `CC(C)c1ccc(CSc2nnc(N)[nH]2)cc1`, in the data set listed under Rattus norvegicus [4], the Activity result was “Non-Toxic”.
